Assay results from ChEMBL document CHEMBL4689842, “EUbOPEN Chemogenomics Library wave 1” (2021).

Tested on: U2OS
Assay: Multiplex assay against U2OS
Format: toxicity, cell-based
Details: human
Outline: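 Live cells carried four stains from seeding: Hoechst33342, BioTracker Green Microtubule Cytoskeleton Dye, MitoTracker Red and Annexin V Alexa Fluor 680. They were imaged on a CQ1 microscope at 37°C and 5% CO2 after compound addition. Using CellPathfinder machine-learning gating, cells were split into Hoechst high-intensity objects or normal cells, normal cells into healthy, pyknosed or fragmented nuclei, and pyknosed cells into mitotic or apoptotic; tubulin, mitochondrial-mass and membrane-permeability phenotypes are per cents of healthy-nucleus cells.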

[1] = 12 h, 1 µM, compound concentration 1 uM, replicate 1
[2] = 12 h, 1 µM, compound concentration 1 uM, replicate 2
[3] = 12 h, 10 µM, compound concentration 10 uM, replicate 1
[4] = 12 h, 10 µM, compound concentration 10 uM, replicate 2
[5] = 24 h, 1 µM, compound concentration 1 uM, replicate 1
[6] = 24 h, 1 µM, compound concentration 1 uM, replicate 2
[7] = 24 h, 10 µM, compound concentration 10 uM, replicate 1
[8] = 24 h, 10 µM, compound concentration 10 uM, replicate 2
[9] = 48 h, 1 µM, compound concentration 1 uM, replicate 1
[10] = 48 h, 1 µM, compound concentration 1 uM, replicate 2
[11] = 48 h, 10 µM, compound concentration 10 uM, replicate 1
[12] = 48 h, 10 µM, compound concentration 10 uM, replicate 2

C=CC(=O)Nc1cccc(C(=O)Nc2ccc(Nc3cc(-c4[nH]c(SC)nc4C)ccn3)cc2)c1
Population Apoptotic (%) [1]: 52%
Population Fragmented Nuclei (%) [1]: 9%
Population Healthy Nuclei (%) [1]: 78%
Population Hoechst High Intensity Objects (%) [1]: 8%
Population Membrane Permeable-Phenotype (%) [1]: 4%
Population Mitochondria Different-Phenotype (%) [1]: 8%
Population Mitotic Cells (%) [1]: 47%
Population Normal (%) [1]: 91%
Population Pyknosed Nuclei (%) [1]: 12%
Population Tubulin-Different-Phenotype (%) [1]: 11%
Total Cell Count [1]: 259
Population Apoptotic (%) [2]: 0%
Population Fragmented Nuclei (%) [2]: 2%
Population Healthy Nuclei (%) [2]: 94%
Population Hoechst High Intensity Objects (%) [2]: 14%
Population Membrane Permeable-Phenotype (%) [2]: 0%
Population Mitochondria Different-Phenotype (%) [2]: 7%
Population Mitotic Cells (%) [2]: 100%
Population Normal (%) [2]: 85%
Population Pyknosed Nuclei (%) [2]: 2%
Population Tubulin-Different-Phenotype (%) [2]: 23%
Total Cell Count [2]: 112
Population Fragmented Nuclei (%) [3]: 7%
Population Healthy Nuclei (%) [3]: 77%
Population Hoechst High Intensity Objects (%) [3]: 6%
Population Membrane Permeable-Phenotype (%) [3]: 3%
Population Mitochondria Different-Phenotype (%) [3]: 8%
Population Mitotic Cells (%) [3]: 59%
Population Normal (%) [3]: 93%
Population Pyknosed Nuclei (%) [3]: 14%
Population Tubulin-Different-Phenotype (%) [3]: 9%
Total Cell Count [3]: 171
Population Apoptotic (%) [4]: 40%
Population Fragmented Nuclei (%) [4]: 6%
Population Healthy Nuclei (%) [4]: 83%
Population Hoechst High Intensity Objects (%) [4]: 18%
Population Membrane Permeable-Phenotype (%) [4]: 7%
Population Mitochondria Different-Phenotype (%) [4]: 12%
Population Mitotic Cells (%) [4]: 60%
Population Normal (%) [4]: 81%
Population Pyknosed Nuclei (%) [4]: 10%
Population Tubulin-Different-Phenotype (%) [4]: 12%
Total Cell Count [4]: 78
Population Apoptotic (%) [5]: 40%
Population Fragmented Nuclei (%) [5]: 13%
Population Healthy Nuclei (%) [5]: 76%
Population Hoechst High Intensity Objects (%) [5]: 4%
Population Membrane Permeable-Phenotype (%) [5]: 5%
Population Mitochondria Different-Phenotype (%) [5]: 5%
Population Mitotic Cells (%) [5]: 60%
Population Normal (%) [5]: 95%
Population Pyknosed Nuclei (%) [5]: 10%
Population Tubulin-Different-Phenotype (%) [5]: 18%
Total Cell Count [5]: 278
Population Apoptotic (%) [6]: 37%
Population Fragmented Nuclei (%) [6]: 3%
Population Healthy Nuclei (%) [6]: 87%
Population Membrane Permeable-Phenotype (%) [6]: 2%
Population Mitochondria Different-Phenotype (%) [6]: 10%
Population Mitotic Cells (%) [6]: 62%
Population Pyknosed Nuclei (%) [6]: 8%
Population Tubulin-Different-Phenotype (%) [6]: 25%
Total Cell Count [6]: 122
Population Apoptotic (%) [7]: 52%
Population Fragmented Nuclei (%) [7]: 7%
Population Healthy Nuclei (%) [7]: 83%
Population Hoechst High Intensity Objects (%) [7]: 5%
Population Membrane Permeable-Phenotype (%) [7]: 5%
Population Mitochondria Different-Phenotype (%) [7]: 6%
Population Mitotic Cells (%) [7]: 47%
Population Normal (%) [7]: 94%
Population Pyknosed Nuclei (%) [7]: 8%
Population Tubulin-Different-Phenotype (%) [7]: 6%
Total Cell Count [7]: 208
Population Apoptotic (%) [8]: 40%
Population Fragmented Nuclei (%) [8]: 5%
Population Healthy Nuclei (%) [8]: 85%
Population Hoechst High Intensity Objects (%) [8]: 11%
Population Membrane Permeable-Phenotype (%) [8]: 8%
Population Mitochondria Different-Phenotype (%) [8]: 14%
Population Mitotic Cells (%) [8]: 60%
Population Normal (%) [8]: 88%
Population Pyknosed Nuclei (%) [8]: 9%
Population Tubulin-Different-Phenotype (%) [8]: 12%
Total Cell Count [8]: 95
Population Apoptotic (%) [9]: 37%
Population Fragmented Nuclei (%) [9]: 5%
Population Healthy Nuclei (%) [9]: 86%
Population Hoechst High Intensity Objects (%) [9]: 3%
Population Membrane Permeable-Phenotype (%) [9]: 4%
Population Mitochondria Different-Phenotype (%) [9]: 10%
Population Mitotic Cells (%) [9]: 62%
Population Normal (%) [9]: 96%
Population Pyknosed Nuclei (%) [9]: 7%
Population Tubulin-Different-Phenotype (%) [9]: 17%
Total Cell Count [9]: 291
Population Apoptotic (%) [10]: 18%
Population Fragmented Nuclei (%) [10]: 6%
Population Healthy Nuclei (%) [10]: 85%
Population Hoechst High Intensity Objects (%) [10]: 4%
Population Membrane Permeable-Phenotype (%) [10]: 6%
Population Mitochondria Different-Phenotype (%) [10]: 13%
Population Mitotic Cells (%) [10]: 81%
Population Normal (%) [10]: 95%
Population Pyknosed Nuclei (%) [10]: 8%
Population Tubulin-Different-Phenotype (%) [10]: 28%
Total Cell Count [10]: 117
Population Apoptotic (%) [11]: 31%
Population Fragmented Nuclei (%) [11]: 7%
Population Healthy Nuclei (%) [11]: 84%
Population Hoechst High Intensity Objects (%) [11]: 3%
Population Membrane Permeable-Phenotype (%) [11]: 2%
Population Mitochondria Different-Phenotype (%) [11]: 9%
Population Mitotic Cells (%) [11]: 68%
Population Normal (%) [11]: 96%
Population Pyknosed Nuclei (%) [11]: 8%
Total Cell Count [11]: 316
Population Apoptotic (%) [12]: 11%
Population Fragmented Nuclei (%) [12]: 9%
Population Healthy Nuclei (%) [12]: 80%
Population Hoechst High Intensity Objects (%) [12]: 9%
Population Membrane Permeable-Phenotype (%) [12]: 4%
Population Mitochondria Different-Phenotype (%) [12]: 17%
Population Mitotic Cells (%) [12]: 88%
Population Normal (%) [12]: 90%
Population Pyknosed Nuclei (%) [12]: 10%
Population Tubulin-Different-Phenotype (%) [12]: 10%
Total Cell Count [12]: 133
